From ChEMBL document CHEMBL4732065 (Eur J Med Chem, 2021) come the findings set out here.

Bounds are passed on as bounds.

What is called IC50 is the concentration needed to halve the response being measured.

For one test, the target named is T1, Cytochrome P450 1B1 (Homo sapiens, UniProt Q16678).
T1 sequence (Q16678 whole entry): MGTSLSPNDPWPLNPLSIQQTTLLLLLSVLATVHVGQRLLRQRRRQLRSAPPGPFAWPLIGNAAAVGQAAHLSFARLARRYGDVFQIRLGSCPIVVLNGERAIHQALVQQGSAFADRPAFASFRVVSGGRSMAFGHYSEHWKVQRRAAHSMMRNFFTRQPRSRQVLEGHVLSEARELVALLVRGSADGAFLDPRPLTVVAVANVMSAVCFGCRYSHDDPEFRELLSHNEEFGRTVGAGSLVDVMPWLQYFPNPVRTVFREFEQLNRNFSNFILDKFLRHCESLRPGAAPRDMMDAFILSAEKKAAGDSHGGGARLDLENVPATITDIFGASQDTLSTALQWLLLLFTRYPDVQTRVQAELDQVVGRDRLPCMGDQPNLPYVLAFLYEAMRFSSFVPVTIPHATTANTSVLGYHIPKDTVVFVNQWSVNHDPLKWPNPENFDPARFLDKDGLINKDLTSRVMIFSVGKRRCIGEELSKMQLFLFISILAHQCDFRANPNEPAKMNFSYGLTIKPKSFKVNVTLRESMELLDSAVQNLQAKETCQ
Put plainly: Inhibition of recombinant human CYP1B1 using 7-ethoxyresorufin as substrate after 35 mins in presence of NADP+ by EROD assay. The gist of the method:
(§1)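 Recombinant human CYP1 Supersomes co-expressing P450 reductase; 20 fmol CYP1B1, 10 fmol CYP1A1 or 60 fmol CYP1A2 per well. Incubated at 37 °C (1B1 35 min, 1A1 15 min, 1A2 50 min).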
In the case of `COc1ccc(OC)c2c1c(OC)cc1c(=O)cc(-c3c[nH]c4ncccc34)oc12`, the half-maximal inhibitory concentration (IC50) came out at 0.189 µM.

Regarding `COc1ccc(OC)c2c1c(OC)cc1c(=O)cc(-c3c[nH]c4ccccc34)oc12`, the IC50 came out at 0.0041 µM.

Regarding `COc1ccc(OC)c2c1c(OC)cc1c(=O)cc(-c3ccc(Cl)cn3)oc12`, the IC50 was 0.00014 µM.

Turning to `COc1ccc(OC)c2c1c(OC)cc1c(=O)cc(-c3ccc(Br)cn3)oc12`, the IC50 was found to be 0.0013 µM.

In the case of `COc1ccc(OC)c2c1c(OC)cc1c(=O)cc(-c3cccnc3O)oc12`, the concentration for half-maximal inhibition (IC50) was greater than 1 µM.

In the case of `COc1ccc(OC)c2c1c(OC)cc1c(=O)cc(-c3ccnc(Br)c3)oc12`, the IC50 came to 0.00046 µM.

As for `COc1ccc(OC)c2c1c(OC)cc1c(=O)cc(-c3cccc(O)n3)oc12`, the 50% inhibitory concentration (IC50) stood at 0.0077 µM.

On to `COc1ccc(OC)c2c1c(OC)cc1c(=O)cc(-c3ccc4ccccc4n3)oc12`, for which the IC50 came to 0.001 µM.

For the molecule `COc1ccc(OC)c2c1c(OC)cc1c(=O)cc(-c3cncc(N)c3)oc12`, the IC50 turned out to be 0.0229 µM.

As for `COc1ccc(OC)c2c1c(OC)cc1c(=O)cc(-c3cccnc3)oc12`, the IC50 was 0.001 µM.

As for `COc1ccc(OC)c2c1c(OC)cc1c(=O)cc(-c3cccnc3Br)oc12`, the 50% inhibitory concentration (IC50) stood at 0.0639 µM.

Regarding `COc1ccc(OC)c2c1c(OC)cc1c(=O)cc(-c3cccc(Cl)n3)oc12`, the 50% inhibitory concentration (IC50) was 0.0003 µM.

In the case of `COc1ccc(OC)c2c1c(OC)cc1c(=O)cc(-c3ccc(N4CCN(C)CC4)cc3)oc12`, the concentration for half-maximal inhibition (IC50) was greater than 1 µM.

For `COc1ccc(OC)c2c1c(OC)cc1c(=O)cc(-c3cccc(N4CCN(C)CC4)c3)oc12`, the half-inhibitory concentration (IC50) was greater than 1 µM.

The next test deals with T2, Cytochrome P450 1A1 (Homo sapiens, UniProt P04798).
T2 sequence (P04798 whole entry): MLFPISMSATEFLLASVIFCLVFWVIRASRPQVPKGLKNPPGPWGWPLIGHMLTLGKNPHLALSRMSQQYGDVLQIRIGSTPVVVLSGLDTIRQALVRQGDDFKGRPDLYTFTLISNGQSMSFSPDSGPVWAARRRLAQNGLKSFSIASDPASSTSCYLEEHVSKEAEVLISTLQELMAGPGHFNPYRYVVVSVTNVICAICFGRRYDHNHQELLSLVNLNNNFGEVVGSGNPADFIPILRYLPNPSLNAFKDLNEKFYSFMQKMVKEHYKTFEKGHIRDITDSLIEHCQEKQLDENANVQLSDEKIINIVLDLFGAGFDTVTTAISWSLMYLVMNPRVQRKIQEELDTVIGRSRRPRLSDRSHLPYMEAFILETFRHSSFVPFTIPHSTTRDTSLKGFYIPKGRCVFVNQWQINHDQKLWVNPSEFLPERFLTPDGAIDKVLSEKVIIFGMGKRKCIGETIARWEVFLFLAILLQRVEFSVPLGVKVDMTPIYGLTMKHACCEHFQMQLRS
Put plainly: Inhibition of recombinant human CYP1A1 using 7-ethoxyresorufin as substrate after 15 mins in presence of NADP+ by EROD assay. The test is classed as ADME. The gist of the method: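 Recombinant human CYP1 Supersomes co-expressing P450 reductase; 20 fmol CYP1B1, 10 fmol CYP1A1 or 60 fmol CYP1A2 per well. Incubated at 37 °C (1B1 35 min, 1A1 15 min, 1A2 50 min). Stopped with cold methanol; fluorescence read at 544/590 nm; triplicates.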
Regarding `COc1ccc(OC)c2c1c(OC)cc1c(=O)cc(-c3c[nH]c4ncccc34)oc12`, the IC50 came out at 0.0238 µM.

`COc1ccc(OC)c2c1c(OC)cc1c(=O)cc(-c3c[nH]c4ccccc34)oc12`: the IC50 worked out at 0.0165 µM.

`COc1ccc(OC)c2c1c(OC)cc1c(=O)cc(-c3ccc(Cl)cn3)oc12`: the half-maximal inhibitory concentration (IC50) stood at 0.0016 µM.

With `COc1ccc(OC)c2c1c(OC)cc1c(=O)cc(-c3ccc(Br)cn3)oc12`, the IC50 was found to be 0.0389 µM.

For `COc1ccc(OC)c2c1c(OC)cc1c(=O)cc(-c3cccnc3O)oc12`, the IC50 is 0.152 µM.

Take `COc1ccc(OC)c2c1c(OC)cc1c(=O)cc(-c3ccnc(Br)c3)oc12`: the 50% inhibitory concentration (IC50) is 0.0269 µM.

For the molecule `COc1ccc(OC)c2c1c(OC)cc1c(=O)cc(-c3cccc(O)n3)oc12`, the IC50 turned out to be 0.323 µM.

For `COc1ccc(OC)c2c1c(OC)cc1c(=O)cc(-c3ccc4ccccc4n3)oc12`, the IC50 worked out at 0.118 µM.

With `COc1ccc(OC)c2c1c(OC)cc1c(=O)cc(-c3cncc(N)c3)oc12`, the half-inhibitory concentration (IC50) is 0.0188 µM.

As to `COc1ccc(OC)c2c1c(OC)cc1c(=O)cc(-c3cccnc3)oc12`, the IC50 was found to be 0.0076 µM.

With `COc1ccc(OC)c2c1c(OC)cc1c(=O)cc(-c3cccnc3Br)oc12`, the half-maximal inhibitory concentration (IC50) was 0.0607 µM.

Regarding `COc1ccc(OC)c2c1c(OC)cc1c(=O)cc(-c3cccc(Cl)n3)oc12`, the 50% inhibitory concentration (IC50) was found to be 0.0057 µM.

Turning to `COc1ccc(OC)c2c1c(OC)cc1c(=O)cc(-c3ccc(N4CCN(C)CC4)cc3)oc12`, the IC50 was greater than 1 µM.

On to `COc1ccc(OC)c2c1c(OC)cc1c(=O)cc(-c3cccc(N4CCN(C)CC4)c3)oc12`, for which the IC50 is greater than 1 µM.

The next test concerns the target T3, Cytochrome P450 1A2 (Homo sapiens, UniProt P05177).
T3 sequence (P05177 whole entry): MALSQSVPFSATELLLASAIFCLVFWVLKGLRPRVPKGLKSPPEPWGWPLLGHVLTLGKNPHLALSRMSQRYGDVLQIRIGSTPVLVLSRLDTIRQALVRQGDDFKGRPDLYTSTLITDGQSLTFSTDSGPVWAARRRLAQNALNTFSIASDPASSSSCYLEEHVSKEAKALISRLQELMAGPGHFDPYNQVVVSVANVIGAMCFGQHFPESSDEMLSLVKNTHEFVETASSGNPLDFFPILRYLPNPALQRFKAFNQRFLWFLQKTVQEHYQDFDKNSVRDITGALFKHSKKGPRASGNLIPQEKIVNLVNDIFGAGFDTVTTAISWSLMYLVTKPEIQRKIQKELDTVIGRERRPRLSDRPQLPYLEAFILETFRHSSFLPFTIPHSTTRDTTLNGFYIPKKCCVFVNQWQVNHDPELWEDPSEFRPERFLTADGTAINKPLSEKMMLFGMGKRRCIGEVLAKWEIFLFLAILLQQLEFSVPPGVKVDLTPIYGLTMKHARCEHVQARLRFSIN
Put plainly: Inhibition of recombinant human CYP1A2 using 7-ethoxyresorufin as substrate after 50 mins in presence of NADP+ by EROD assay. Type of test: ADME. The gist of the method: as §1
For the molecule `COc1ccc(OC)c2c1c(OC)cc1c(=O)cc(-c3c[nH]c4ncccc34)oc12`, the concentration for half-maximal inhibition (IC50) is greater than 1 µM.

Regarding `COc1ccc(OC)c2c1c(OC)cc1c(=O)cc(-c3c[nH]c4ccccc34)oc12`, the half-maximal inhibitory concentration (IC50) is greater than 1 µM.

For `COc1ccc(OC)c2c1c(OC)cc1c(=O)cc(-c3ccc(Cl)cn3)oc12`, the IC50 was 0.208 µM.

As to `COc1ccc(OC)c2c1c(OC)cc1c(=O)cc(-c3ccc(Br)cn3)oc12`, the 50% inhibitory concentration (IC50) stood at 0.623 µM.

Consider `COc1ccc(OC)c2c1c(OC)cc1c(=O)cc(-c3cccnc3O)oc12`, for which the 50% inhibitory concentration (IC50) was greater than 1 µM.

Regarding `COc1ccc(OC)c2c1c(OC)cc1c(=O)cc(-c3ccnc(Br)c3)oc12`, the IC50 is greater than 1 µM.

In the case of `COc1ccc(OC)c2c1c(OC)cc1c(=O)cc(-c3cccc(O)n3)oc12`, the IC50 was greater than 1 µM.

Take `COc1ccc(OC)c2c1c(OC)cc1c(=O)cc(-c3ccc4ccccc4n3)oc12`: the IC50 is greater than 1 µM.

Regarding `COc1ccc(OC)c2c1c(OC)cc1c(=O)cc(-c3cncc(N)c3)oc12`, the half-inhibitory concentration (IC50) was found to be 0.628 µM.

Take `COc1ccc(OC)c2c1c(OC)cc1c(=O)cc(-c3cccnc3)oc12`: the concentration for half-maximal inhibition (IC50) worked out at 0.117 µM.

Regarding `COc1ccc(OC)c2c1c(OC)cc1c(=O)cc(-c3cccnc3Br)oc12`, the 50% inhibitory concentration (IC50) turned out to be 0.966 µM.

Turning to `COc1ccc(OC)c2c1c(OC)cc1c(=O)cc(-c3cccc(Cl)n3)oc12`, the half-inhibitory concentration (IC50) stood at 0.349 µM.

For `COc1ccc(OC)c2c1c(OC)cc1c(=O)cc(-c3ccc(N4CCN(C)CC4)cc3)oc12`, the IC50 was greater than 1 µM.

Regarding `COc1ccc(OC)c2c1c(OC)cc1c(=O)cc(-c3cccc(N4CCN(C)CC4)c3)oc12`, the half-inhibitory concentration (IC50) is greater than 1 µM.

Another test is filed under the species Homo sapiens. Put plainly: Selectivity index, ratio of IC50 for recombinant human CYP1A1 to IC50 for recombinant human CYP1B1.
In the case of `COc1ccc(OC)c2c1c(OC)cc1c(=O)cc(-c3c[nH]c4ncccc34)oc12`, the Ratio IC50 worked out at 0.1.

As for `COc1ccc(OC)c2c1c(OC)cc1c(=O)cc(-c3c[nH]c4ccccc34)oc12`, the Ratio IC50 turned out to be 4.

As to `COc1ccc(OC)c2c1c(OC)cc1c(=O)cc(-c3ccc(Cl)cn3)oc12`, the Ratio IC50 is 11.4.

Take `COc1ccc(OC)c2c1c(OC)cc1c(=O)cc(-c3ccc(Br)cn3)oc12`: the Ratio IC50 worked out at 29.9.

On to `COc1ccc(OC)c2c1c(OC)cc1c(=O)cc(-c3ccnc(Br)c3)oc12`, for which the Ratio IC50 is 58.5.

On to `COc1ccc(OC)c2c1c(OC)cc1c(=O)cc(-c3cccc(O)n3)oc12`, for which the Ratio IC50 is 41.9.

As for `COc1ccc(OC)c2c1c(OC)cc1c(=O)cc(-c3ccc4ccccc4n3)oc12`, the Ratio IC50 stood at 118.

In the case of `COc1ccc(OC)c2c1c(OC)cc1c(=O)cc(-c3cncc(N)c3)oc12`, the Ratio IC50 amounted to 0.8.

`COc1ccc(OC)c2c1c(OC)cc1c(=O)cc(-c3cccnc3)oc12`: the Ratio IC50 was determined as 7.6.

As to `COc1ccc(OC)c2c1c(OC)cc1c(=O)cc(-c3cccnc3Br)oc12`, the Ratio IC50 came out at 0.9.

Regarding `COc1ccc(OC)c2c1c(OC)cc1c(=O)cc(-c3cccc(Cl)n3)oc12`, the Ratio IC50 is 19.

For another test, the species on record is Homo sapiens. Put plainly: Selectivity index, ratio of IC50 for recombinant human CYP1A2 to IC50 for recombinant human CYP1B1.
Take `COc1ccc(OC)c2c1c(OC)cc1c(=O)cc(-c3c[nH]c4ncccc34)oc12`: the Ratio IC50 is greater than 5.3.

On to `COc1ccc(OC)c2c1c(OC)cc1c(=O)cc(-c3c[nH]c4ccccc34)oc12`, for which the Ratio IC50 was greater than 244.

For `COc1ccc(OC)c2c1c(OC)cc1c(=O)cc(-c3ccc(Cl)cn3)oc12`, the Ratio IC50 turned out to be 1490.

As for `COc1ccc(OC)c2c1c(OC)cc1c(=O)cc(-c3ccc(Br)cn3)oc12`, the Ratio IC50 amounted to 479.

For `COc1ccc(OC)c2c1c(OC)cc1c(=O)cc(-c3ccnc(Br)c3)oc12`, the Ratio IC50 is greater than 2170.

As for `COc1ccc(OC)c2c1c(OC)cc1c(=O)cc(-c3cccc(O)n3)oc12`, the Ratio IC50 was greater than 130.

`COc1ccc(OC)c2c1c(OC)cc1c(=O)cc(-c3ccc4ccccc4n3)oc12`: the Ratio IC50 is greater than 1000.

In the case of `COc1ccc(OC)c2c1c(OC)cc1c(=O)cc(-c3cncc(N)c3)oc12`, the Ratio IC50 came to 27.4.

As for `COc1ccc(OC)c2c1c(OC)cc1c(=O)cc(-c3cccnc3)oc12`, the Ratio IC50 came to 117.

Regarding `COc1ccc(OC)c2c1c(OC)cc1c(=O)cc(-c3cccnc3Br)oc12`, the Ratio IC50 is 15.1.

Turning to `COc1ccc(OC)c2c1c(OC)cc1c(=O)cc(-c3cccc(Cl)n3)oc12`, the Ratio IC50 is 1160.
